{"source": "ChEMBL document CHEMBL3414559", "about": "“Novel C-4 heteroaryl 13-cis-retinamide Mnk/AR degrading agents inhibit cell proliferation and migration and induce apoptosis in human breast and prostate cancer cells and suppress growth of MDA-MB-231 human breast and CWR22Rv1 human prostate tumor xenografts in mice” (J Med Chem, 2015)", "key": {"CWR22R [1]": {"test_system": "CWR22R", "test": "Antitumor activity against human CWR22Rv1 cells xenografted in SCID mouse assessed as reduction in fAR protein expression at 20 mg/kg, ip dosed once daily for 5 days per week for 28 days by SDS-PAGE and Western blotting method", "type": "functional, organism-based", "design": "dose 20 mg/kg", "outline": "(§1)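 CWR22Rv1 cells (1 × 10⁶) implanted subcutaneously in male SCID mice, castrated; at ~100 mm³ tumors, randomized (n = 6/group) to vehicle (40% β-cyclodextrin in ddH₂O) or drug ip in same vehicle once daily, 5 days/week for 28 days. Tumor lysates made in RIPA buffer, 50 μg protein from pooled samples (n = 6) on 10% SDS–PAGE, immunoblotted; GAPDH as loading control.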"}, "Mus musculus": {"test_system": "Mus musculus", "test": "Toxicity in human CWR22Rv1 cells xenografted SCID mouse assessed as effect on body weight at 20 mg/kg, ip dosed once daily for 5 days per week for 28 days", "type": "organism-based", "design": "dose 20 mg/kg, route intraperitoneal", "details": "in vivo", "outline": "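Castrated male SCID mice carried subcutaneous CWR22Rv1 tumors (1 × 10⁶ cells implanted) and were randomized at ~100 mm³, n = 6/group. Dosing was ip 20 mg/kg once daily, 5 days/week for 28 days, in 40% β-cyclodextrin in ddH₂O, against vehicle. Body weight was monitored throughout as a surrogate toxicity marker.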"}, "LNCaP [2]": {"test_system": "LNCaP", "test": "Reduction in cell viability in human LNCAP cells at 5 uM after 72 hrs by MTT assay", "type": "functional, cell-based", "outline": "(§2)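 LNCaP cells transfected with 100 nM AR and/or Mnk1 siRNA (or scrambled control) by lipofection for 18 h, washed twice with PBS, returned to growth medium; drug added 24 h later, viability read by MTT after 72 h. Untransfected cells treated alike. Knockdown confirmed by immunoblot; three independent experiments, normalized to control cells.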"}, "CWR22R [3]": {"test_system": "CWR22R", "test": "Antitumor activity against human CWR22Rv1 cells xenografted in SCID mouse assessed as reduction in AR-V7 protein expression at 20 mg/kg, ip dosed once daily for 5 days per week for 28 days by SDS-PAGE and Western blotting method", "type": "functional, organism-based", "design": "dose 20 mg/kg", "outline": "as §1"}, "CWR22R [4]": {"test_system": "CWR22R", "test": "Antitumor activity against human CWR22Rv1 cells xenografted in SCID mouse assessed as reduction in Bcl2 protein expression at 20 mg/kg, ip dosed once daily for 5 days per week for 28 days by SDS-PAGE and Western blotting method", "type": "functional, organism-based", "design": "dose 20 mg/kg", "outline": "as §1"}, "LNCaP [5]": {"test_system": "LNCaP", "test": "Reduction in cell viability in human LNCAP cells in presence of Mnk1 siRNA at 2.5 uM and 5 uM after 72 hrs by MTT assay", "type": "functional, cell-based", "outline": "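LNCaP cells in RPMI 1640 with 10% FBS were transfected with 100 nM Mnk1 siRNA (Lipofectamine 2000) for 18 h, with scrambled siRNA as control. After two PBS washes they were returned to growth medium, dosed 24 h later, and harvested after 72 h. Viability was read by MTT and normalized to control cells, as mean ± SEM of three independent experiments.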"}, "LNCaP [6]": {"test_system": "LNCaP", "test": "Reduction in cell viability in human LNCAP cells in presence of AR siRNA at 2.5 uM and 5 uM after 72 hrs by MTT assay", "type": "functional, cell-based", "outline": "as §2"}, "CWR22R [7]": {"test_system": "CWR22R", "test": "Antitumor activity against human CWR22Rv1 cells xenografted in SCID mouse assessed as reduction in cyclin D1 protein expression at 20 mg/kg, ip dosed once daily for 5 days per week for 28 days by SDS-PAGE and Western blotting method", "type": "functional, organism-based", "design": "dose 20 mg/kg", "outline": "as §1"}, "CWR22R [8]": {"test_system": "CWR22R", "test": "Antitumor activity against human CWR22Rv1 cells xenografted in SCID mouse assessed as increase in Bad protein expression at 20 mg/kg, ip dosed once daily for 5 days per week for 28 days by SDS-PAGE and Western blotting method", "type": "functional, organism-based", "design": "dose 20 mg/kg", "outline": "as §1"}, "CWR22R [9]": {"test_system": "CWR22R", "test": "Antitumor activity against human CWR22Rv1 cells xenografted in SCID mouse assessed as reduction in Mnk1/2 protein expression at 20 mg/kg, ip dosed once daily for 5 days per week for 28 days by SDS-PAGE and Western blotting method", "type": "functional, organism-based", "design": "dose 20 mg/kg", "outline": "as §1"}, "[10]": {"test": "Antitumor activity against human CWR22Rv1 cells xenografted in SCID mouse assessed as tumor growth at 20 mg/kg, ip dosed once daily for 5 days per week for 28 days", "type": "functional, CWR22R", "details": "route intraperitoneal", "outline": "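Castrated male SCID mice carrying subcutaneous CWR22Rv1 tumors (1 × 10⁶ cells implanted; ~100 mm³ at randomization, n = 6/group) given ip drug in 40% β-cyclodextrin/ddH₂O once daily, 5 days/week for 28 days; vehicle controls. Tumor volume followed; %T/C = median treated volume/median control volume at day 28 × 100. Body weight tracked as toxicity marker.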"}, "CWR22R [11]": {"test_system": "CWR22R", "test": "Antitumor activity against human CWR22Rv1 cells xenografted in SCID mouse assessed as reduction in peIF4E protein expression at 20 mg/kg, ip dosed once daily for 5 days per week for 28 days by SDS-PAGE and Western blotting method", "type": "functional, organism-based", "design": "dose 20 mg/kg", "outline": "as §1"}, "[12]": {"test": "Antitumor activity against human CWR22Rv1 cells xenografted in SCID mouse assessed as inhibition of tumor growth at 20 mg/kg, ip dosed once daily for 5 days per week for 28 days", "type": "functional, CWR22R", "details": "22Rv1, ip, route intraperitoneal, read-out: TGI"}}, "note": "The source made the active and inactive calls. The rule behind the calls is not given here."}
{"smiles": "CC1=C(/C=C/C(C)=C/C=C/C(C)=C\\C(=O)Nc2cccc(F)c2)C(C)(C)CCC1n1ccnc1", "note": "(stereo not drawn)", "values": [{"measurement": "Activity", "setting": "CWR22R [1]", "value": "Active"}, {"measurement": "Activity", "setting": "Mus musculus", "value": "Non-toxic"}, {"measurement": "Activity", "setting": "LNCaP [2]", "value": "Active"}, {"measurement": "Activity", "setting": "CWR22R [3]", "value": "Active"}, {"measurement": "Activity", "setting": "CWR22R [4]", "value": "Active"}, {"measurement": "Activity", "setting": "LNCaP [5]", "value": "Active"}, {"measurement": "Activity", "setting": "LNCaP [6]", "value": "Active"}, {"measurement": "Activity", "setting": "CWR22R [7]", "value": "Active"}, {"measurement": "Activity", "setting": "CWR22R [8]", "value": "Active"}, {"measurement": "Activity", "setting": "CWR22R [9]", "value": "Active"}, {"measurement": "T/C", "setting": "[10]", "value": 38.8, "unit": "%"}, {"measurement": "Activity", "setting": "CWR22R [11]", "value": "Active"}, {"measurement": "inhibition in vivo at 20 mg/kg", "setting": "[12]", "value": 61.2, "unit": "%"}]}
